Experimental data as given in paper PMC11455733 (Drugs in R&D, 2024).

Experiments:
[1] = test system: IL-1β, IL-6, and TNFα in total lung homogenates; assay: 10-day daily IP administration, lung cytokines by ELISA; type: in vivo, C57BL/6 mice; conditions: 20.0 mg/kg IP daily for 10 days, day 11, vs vehicle
Procedure, shortened: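 On day 11, IL-1β, IL-6 and TNFα were measured by mouse ELISA kits in total lung homogenates. Mice were C57BL/6 of both sexes (7–12 weeks; n = 8 per group), given daily IP vehicle (DMSO/0.5% Methocel in 0.9% NaCl, 10%/90% vol/vol) or test compound for 10 days. Analysis was ANOVA followed by unpaired t test.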

[2] = 10-day daily IP administration, complete blood count; type: in vivo, C57BL/6 mice; conditions: 20.0 mg/kg IP daily for 10 days, day 11, vs vehicle
Procedure, shortened: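 Blood was collected postmortem on day 11 and run on a veterinary haematology analyser for complete blood count. Mice were male and female C57BL/6 (7–12 weeks; n = 8 per group), dosed IP daily for 10 days with vehicle (DMSO/0.5% Methocel in saline, 10%/90% vol/vol) or test compound. Analysis was ANOVA, then unpaired Student t test.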

EphB2 = conditions: cited from earlier work
[3] = 10-day daily IP administration, serum chemistry; type: in vivo, C57BL/6 mice; conditions: 20.0 mg/kg IP daily for 10 days, day 11, vs vehicle
Procedure, shortened: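 Serum was prepared from postmortem blood on day 11 and analysed on a chemistry analyser per the manufacturer's instructions. Mice were C57BL/6 of both sexes (7–12 weeks; n = 8 per group), dosed IP daily for 10 days with vehicle (DMSO/0.5% Methocel in 0.9% NaCl, 10%/90% vol/vol) or test compound. Analysis was ANOVA, then unpaired t test.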

[4] = Solubility in water or saline; type: physicochemical
lung, liver, and kidney = assay: 10-day daily IP administration, H&E histology scoring; type: in vivo, C57BL/6 mice; conditions: 20.0 mg/kg IP daily for 10 days, all parameters
Procedure, shortened: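 Male and female C57BL/6 mice (7–12 weeks; n = 8 per group, equal sexes) got IP vehicle (DMSO then 0.5% Methocel in 0.9% NaCl, 10%/90% vol/vol) or test compound daily from day 0 for 10 days. On day 11, organs were fixed in 10% neutral formalin and paraffin-embedded. 5 μm H&E sections were graded blindly by a pathologist over the whole section area.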

[5] = 10-day daily IP administration, body weight; type: in vivo, C57BL/6 mice
Procedure, shortened: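 Body weights were recorded daily and again on day 11, before euthanasia. Mice were C57BL/6 of both sexes (7–12 weeks; n = 8 per group, equal males and females), with sex data combined. Dosing was IP once daily for 10 days with vehicle (DMSO diluted 10%/90% vol/vol in 0.5% Methocel/0.9% NaCl) or test compound. Groups were compared by ANOVA followed by unpaired t test.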

[6] = test system: Col1a1 and Fn mRNA in total lung RNA; assay: 10-day daily IP administration, lung extracellular matrix mRNA by qPCR; type: in vivo, C57BL/6 mice; conditions: 20.0 mg/kg IP daily for 10 days, day 11, vs vehicle
Procedure, shortened: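 Lung tissue was taken on day 11, after 10 days of daily IP vehicle (DMSO/0.5% Methocel-saline) or test compound in male and female C57BL/6 mice (n = 8 per group). Tissue was lysed and RNA purified with genomic DNA removal. cDNA was made with oligo(dT) plus random hexamers, then SYBR green real-time PCR was run. Col1a1 and Fn were expressed as ratios to B2M.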

[7] = within normal published parameters

SMILES: CCN1CCN(Cc2ccc(NC(=O)c3ccc(C)c(NC(=O)c4cncc(-c5cccs5)c4)c3)cc2C(F)(F)F)CC1 [ALW-II-41-27]
- IL-1β in whole-lung lysates [1]: No significant alterations
- IL-6 in whole-lung lysates [1]: No significant alterations
- TNF-α in whole-lung lysates [1]: No significant alterations
- CBC parameters other than NEU and RBC [2]: no significant differences
- neutrophil (NEU) count [2, 7]: significantly higher
- red blood cell (RBC) count [2, 7]: significantly higher
- inhibition of the Ephrin receptor EphB2 (EphB2): shown to inhibit
- serum chemistry parameters other than creatinine [3]: no significant changes
- solubility in water or saline [4]: lack of solubility
- histology score (0 normal to 4+), lung, liver, and kidney (lung, liver, and kidney): 0
- daily and ending weight loss ([5]; 20.0 mg/kg IP daily for 10 days, vs vehicle): no significant changes
- tolerability ([5]; 20.0 mg/kg IP once a day in mice): well tolerated
- Col1a1 mRNA expression (ratio to B2M) in lung [6]: no significant differences
- Fn mRNA expression (ratio to B2M) in lung [6]: no significant differences
